# Arrestin-AP2 inh – inhibitors of beta-arrestin/AP2 binding, primary screen, biochemical, GPCR trafficking, flow cytometry | beta-arrestin 1 C-terminal peptide binding to AP2 beta2-adaptin appendage (human) | FITC-arrestin peptide / GST-AP2 beads; AP2 beta2 appendage carries R879A mutation | inhibition, % at 10 µM | actives 0.31% (n = 340,000) | AID 504490, 2011;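 active = inhibition above a set limit, near 3 SD of compounds lacking own fluorescence, cut at about 54% in these data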;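 also: plate controls were DMSO wells for no effect and 5 µM unlabelled arrestin peptide for full effect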
#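 system = GST-tagged AP2 beta2-adaptin appendage (R879A) on 4 µm glutathione beads | reagent = FITC-labelled arrestin peptide probe, 50 nM final | schedule = compound with beads 12 min RT, then probe 1 h RT | signal = HyperCyt-sampled flow cytometry, FL1 channel, ex 488/em 535 nm | read-out = percent response from loss of bead-bound FITC fluorescence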
# m5-HT2A agonist – mouse Htr2a agonists via beta-arrestin recruitment, primary screen, cell-based, luminescence | activation, % at 7.6 µM | AID 624169, 2012 | CHO-K1 mHTR2A beta-arrestin complementation; percent of 30 µM serotonin response | actives 0.66% (n = 360,000) | 5-hydroxytryptamine receptor 2A (Mus musculus), P35363;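 active = activation above a run cutoff, the mean activation of all tested compounds plus 3 SD, cut at about 14% in these data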;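 also: 0% = plate median of compound wells and 100% = 30 µM serotonin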
# Target sequence (P35363 whole entry, looked up): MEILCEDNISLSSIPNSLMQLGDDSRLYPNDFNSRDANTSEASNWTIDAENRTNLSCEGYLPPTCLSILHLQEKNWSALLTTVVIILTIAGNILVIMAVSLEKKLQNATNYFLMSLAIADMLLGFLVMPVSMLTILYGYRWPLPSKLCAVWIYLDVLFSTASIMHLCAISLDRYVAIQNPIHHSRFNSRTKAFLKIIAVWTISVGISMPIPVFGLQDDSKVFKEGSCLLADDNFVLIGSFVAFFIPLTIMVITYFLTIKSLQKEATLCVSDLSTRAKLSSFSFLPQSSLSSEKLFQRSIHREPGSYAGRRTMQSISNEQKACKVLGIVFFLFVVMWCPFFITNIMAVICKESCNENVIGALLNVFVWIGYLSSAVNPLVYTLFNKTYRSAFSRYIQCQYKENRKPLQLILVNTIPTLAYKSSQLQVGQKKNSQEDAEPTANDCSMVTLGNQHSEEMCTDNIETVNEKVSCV
# Lipid droplet – inhibitors of hepatocyte lipid droplet formation, primary screen, imaging, high-throughput imaging, BODIPY stain. inhibition, % at 6.5 µM. actives 0.4% (n = 240,000). AML12 mouse hepatocytes, oleate lipid droplets;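 active = lipid droplet intensity inhibited by at least 50%, with more than 500 cells counted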
#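 material = mouse AML12 hepatocyte cell line, fixed after treatment | also added = 100 µM oleic acid challenge | doses = compound at 6.5 µM only | schedule = overnight exposure | technique = Image-based BODIPY and DAPI two-channel analysis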
# sPLA2-III inh – human group III sPLA2 inhibitors, primary screen, biochemical, QFRET, BODIPY PC-A2 liposome substrate; AID 743126, 2013; actives 0.56% (n = 370,000); Group 3 secretory phospholipase A2 (Homo sapiens), Q9NZ20; QFRET BODIPY PC-A2 liposome hydrolysis, fluorescence; inhibition, % at 12.2 µM;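 active = inhibition above mean plus 3 SD of compounds lying within the high and low control bounds, cut at about 19% in these data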;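 also: 0% = median of test compound wells and 100% = no enzyme DMSO wells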
# CendR NRP1 mod – modulators of CendR peptide binding to NRP-1, primary screen, biochemical, fluorescence polarization, uHTS; AID 602438, 2012; actives 0.85% (n = 360,000); inhibition, % at 25 µM; FAM-RPARPAR peptide binding to NRP-1; Neuropilin-1 (Homo sapiens), O14786;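 active = inhibition or corrected inhibition above about 18%, plus a signal ratio from 0.5 to 1.5, limit read from the data, passing the limit was not always enough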
# PfM18AAP inh – PfM18AAP inhibitors, malaria aminopeptidase, primary screen, biochemical, QFRET, recombinant enzyme; M18 aspartyl aminopeptidase (Plasmodium falciparum 3D7); actives 1.2% (n = 290,000); H-Glu-NHMec fluorogenic cleavage; inhibition, % at 7.35 µM;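 active = inhibition above the campaign mean inhibition over all tested compounds plus 3 SD, cut at about 28% in these data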;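 also: 0% = plate median of test compound wells and 100% = 2 mM ZnCl2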
# sPLA2 confirm – human group III sPLA2 inhibitors, confirmation, biochemical, QFRET, triplicate; shares compounds with sPLA2-III inh; recombinant hGIII-sPLA2, BODIPY PC-A2 QFRET fluorescence; inhibition, % at 12.2 µM; actives 34% (n = 2,000); AID 743280, 2014;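 active = mean inhibition across triplicates above the hit cutoff set in the earlier primary screen, cut at about 19% in these data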;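 also: 0% = enzyme with DMSO and 100% = DMSO wells lacking enzyme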
# BODIPY interf – 535nm fluorescence optical interference, confirmation, artefact control for HGIII-sPLA2 inhibitor project, biochemical, QFRET | inhibition, % at 12.2 µM | BODIPY FL product fluorescence interference | actives 8.5% (n = 2,000) | shares compounds with sPLA2-III inh | AID 743282, 2014;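 active = average inhibition above the solvent-only control mean plus 3 SD, cut at about 6% in these data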;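 also: 0% = DMSO with substrate plus product and 100% = DMSO with substrate alone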
# BODIPY interf DR – 535nm fluorescence optical interference, dose response, artefact control for HGIII-sPLA2 inhibitor project, biochemical, QFRET. IC50, µM. AID 743455, 2014. BODIPY FL product fluorescence interference, cell-free. 240 tested, under 10 active. shares compounds with sPLA2-III inh;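 active = IC50 at or below 10 µM; inactive = IC50 above 10 µM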
# * hit, by the source's call; x = no result shown. A selection: hits, their analogues and other compounds. The true share with any hit is near 3.3%.
SMILES,Arrestin-AP2 inh,m5-HT2A agonist,Lipid droplet,sPLA2-III inh,CendR NRP1 mod,PfM18AAP inh,sPLA2 confirm,BODIPY interf,others
C[C@@H]1CN([C@H](C)CO)C(=O)CCCn2nncc2CO[C@H]1CN(C)C(=O)C1CCCCC1,x,-5.7,x,2.0,-9.9,x,x,x,
Cc1cccc(C(=O)NC(=S)N2CCN(C)CC2)c1,-5.5,-1.6,x,4.7,3.7,-3.7,x,x,
Oc1c(C(Nc2nccs2)c2ccc(C(F)(F)F)cc2)ccc2cccnc12 (configuration not stated),12.8,-6.4,-7.0,40.3*,11.4,-5.0,22.8*,-1.1,
CCN(C)C1CN(Cc2cn(Cc3cccc(C(F)(F)F)c3)nn2)S(=O)(=O)C1 (configuration not stated),x,2.1,x,6.8,5.6,x,x,x,
Cc1ccc(C=Nn2c(-c3n[nH]c4c3CCC4)n[nH]c2=S)o1,x,x,x,20.6*,x,x,16.3,-0.5,
CCC(C)c1ccccc1OCCOCCN1CCCC1 (configuration not stated),19.7,-5.2,-2.0,19.6*,14.4,7.0,-1.2,-20.4,
CCSc1nnc([C@@H](NC(=O)OC(C)(C)C)C(C)C)o1,12.4,-3.8,20.3,19.4*,9.5,-5.5,1.6,-3.2,
Cc1cccc(C(=O)NC(=S)N2CCN(C(=S)NC(=O)c3cccc(C)c3)CC2)c1,28.2,1.7,2.6,29.3*,7.1,1.9,18.7,-5.0,
CCC(=O)Nc1c(C(=O)N2CCN(c3ccccn3)CC2)cnn1-c1ccc(C)cc1,5.2,-2.3,11.1,22.3*,2.0,-0.2,-0.7,-8.7,
CCOc1cc(NC(=S)NCc2ccccc2)c(OCC)cc1NC(=O)C(C)C,1.9,-2.4,46.6,20.1*,2.9,11.5,28.7*,-5.7,BODIPY interf DR=>122
O=C(N/N=C/c1c[nH]c2ccccc12)c1cccc(Cl)c1,11.4,2.8,12.0,-12.8,2.9,7.6,x,x,
CCOc1ccccc1C(=O)NN1C(=O)C2CCCCC2C1=O (configuration not stated),-21.6,2.3,6.7,22.2*,-5.9,9.1,-1.9,-1.7,
COc1cccc(C(=O)NCCCNC(=O)c2cccc(OC)c2)c1,7.7,-2.1,-8.6,16.8,22.9,7.0,x,x,
Cc1onc(-c2ccccc2)c1-c1n[nH]c(=S)n1-c1ccccc1Cl,12.1,1.2,x,19.3*,-6.5,17.5,23.4*,-0.6,
CC(OC(=O)c1cnccn1)C(=O)Nc1nc(-c2cccc([N+](=O)[O-])c2)cs1 (configuration not stated),33.8,5.2,x,7.6,2.1,x,x,x,
CCCCCC/C(=N/O)c1ccccn1,3.1,2.0,x,21.7*,3.5,14.7,12.0,-6.3,
NC(=O)c1ccc[n+](Cc2ccccc2)c1,6.1,-0.5,10.3,19.5*,-2.4,-7.2,1.1,-6.0,
C=CCNc1cc(=O)n(Cc2ccccc2)c(=O)[nH]1,29.0,3.8,x,19.3*,4.1,x,-1.7,-3.4,
CCN(CC)C(=O)C12C(=O)Oc3ccccc3C1C2(C)C(=O)c1ccc(F)cc1 (configuration not stated),-10.1,-2.4,0.4,20.1*,-7.4,2.1,-1.6,-7.6,
O=C(O)c1ccc(N2C(=O)CC(N3CCN(c4cccc(C(F)(F)F)c4)CC3)C2=O)cc1 (configuration not stated),0.0,9.8,-8.7,21.2*,-0.2,-3.8,1.9,-1.7,
CCN(CC)c1cc2c(c3c1ccn3C)C1CCC2O1 (configuration not stated),x,9.1,x,11.3,8.0,x,x,x,
Fc1cccc(-c2n[nH]c(=S)n2-c2ccccc2)c1,-11.7,3.5,-0.4,25.1*,3.3,9.4,18.0,1.1,
CCn1c(-c2cccc(Br)c2)n[nH]c1=S,-0.5,1.5,-39.3,22.9*,-2.2,20.4,33.5*,-2.6,BODIPY interf DR=>122
CCCc1cc(C(=O)NNC(=S)NCC2CCCO2)cs1 (configuration not stated),-4.3,-4.1,2.0,22.6*,0.8,6.0,11.7,3.1,
Cc1cc(=O)n2nc(N3CCCC(C(=O)N4CCc5ccccc54)C3)sc2n1 (configuration not stated),-38.9,2.2,-28.1,x,-4.2,4.0,x,x,
SMILES,Arrestin-AP2 inh,m5-HT2A agonist,Lipid droplet,sPLA2-III inh,CendR NRP1 mod,PfM18AAP inh,sPLA2 confirm,BODIPY interf,others
CCOC(=O)c1c(CSC(=N)N)n(-c2ccc(C)cc2)c2cc(Br)c(OC(C)=O)cc12,14.4,-7.0,x,25.5*,3.1,0.8,11.1,-13.1,
Cc1nnc(N/N=C/c2ccc([N+](=O)[O-])cc2)n1N,48.8,4.0,18.1,12.7,-3.9,14.8,x,x,
CC(=O)N1N=C(c2ccc(C(C)(C)C)cc2)OC1(C)C,-6.0,-1.5,-5.5,20.3*,3.8,0.4,2.5,-17.4,
Cc1ccc(/C=C/C(=O)NN2CCN(C)CC2)cc1,-10.1,-4.0,-0.8,2.2,7.6,-0.4,x,x,
Cn1c(=O)[nH]c(=O)c2c1nc(Br)n2CCCc1ccccc1,x,x,-1.7,x,x,2.4,x,x,
O=C(c1ccc(F)cc1)C1CCN(CCCn2c(=O)[nH]c3ccccc32)CC1,x,x,x,-10.5,x,x,x,x,
COc1cc(OC)cc(C(=O)NCCCNC(=O)c2ccccn2)c1,-8.4,5.7,-4.5,5.0,11.2,-0.4,x,x,
Cc1cc(C)c(S(=O)(=O)NCc2ccc3c(c2)OCO3)c(C)c1,13.5,0.2,-3.1,-6.6,-6.6,-2.7,x,x,
CC(C)(CCC(=S)N1CCOCC1)C1CCCCC1,2.3,4.7,x,19.4*,7.2,30.2*,18.5,-7.1,
CCOC(=O)c1ccc2c(c1)C(=O)N(C1CCCCC1)C2=O,-9.7,7.5,x,20.2*,0.9,0.3,2.9,-7.9,

# Assay outcomes: PubChem BioAssay, several laboratories
